Measured values as given in ChEMBL document CHEMBL1130012 (J Med Chem, 1997).
pKi: −log10 of the molar value.

Columns and labels:
Rattus norvegicus [1] = organism: Rattus norvegicus; test: The Biodistribution of the antagonistic compound in male wistar rats, after 15 minutes of injection in the stomach expressed as (body weight-corrected) uptake value; type: organism-based; conditions: in vivo, 0.25 h
Rattus norvegicus [2] = organism: Rattus norvegicus; test: The Biodistribution of the antagonistic compound in male wistar rats, after 15 minutes of injection in the intestine expressed as (body weight-corrected) uptake value; type: organism-based; conditions: in vivo, 0.25 h
[3] = target: T1, Muscarinic acetylcholine receptor M2 (Rattus norvegicus, UniProt P10980); test: Binding affinity towards rat Muscarinic acetylcholine receptor M2 was determined
T1 sequence (P10980 whole entry): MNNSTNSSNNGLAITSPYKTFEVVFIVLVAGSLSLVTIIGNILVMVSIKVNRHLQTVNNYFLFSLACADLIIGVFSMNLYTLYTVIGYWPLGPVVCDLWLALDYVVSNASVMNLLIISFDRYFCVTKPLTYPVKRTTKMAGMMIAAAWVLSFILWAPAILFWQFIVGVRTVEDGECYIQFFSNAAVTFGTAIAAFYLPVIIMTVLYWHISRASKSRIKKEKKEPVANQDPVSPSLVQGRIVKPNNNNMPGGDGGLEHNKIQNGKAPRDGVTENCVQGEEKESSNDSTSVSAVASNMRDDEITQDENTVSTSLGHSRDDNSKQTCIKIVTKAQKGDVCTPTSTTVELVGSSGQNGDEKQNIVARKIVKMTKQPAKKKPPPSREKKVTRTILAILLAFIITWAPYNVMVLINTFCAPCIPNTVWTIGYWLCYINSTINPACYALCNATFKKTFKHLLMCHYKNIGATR

Rattus norvegicus [4] = test: The Biodistribution of the antagonistic compound along with pretreated atropine (2.5 mg/kg) in male wistar rats after 15 minutes of injection in the intestine expressed as (body weight-corrected) uptake value; type: organism-based; conditions: in vivo, 0.25 h
How it was run: (§1)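 Same protocol, except the pretreatment was saline containing atropine (0.5 mg/0.5 mL; 2.5 mg/kg) given i.v. 1 min before tail-vein injection of the radioligand (1.85-2.78 MBq in 0.4 mL saline) into pentobarbital-anaesthetized (60 mg/kg) male Wistar rats (240 g). Tissues removed at 15 min and counted ex vivo. Uptake is body-weight-corrected DAR = (cpm/g tissue)/(cpm injected/g body weight).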

Rattus norvegicus [5] = test: The Biodistribution of the antagonistic compound along with pretreated atropine (2.5 mg/kg) in male wistar rats after 15 minutes of injection in the cortex expressed as (body weight-corrected) uptake value; Below limit of detection; type: organism-based; conditions: in vivo, 0.25 h; how it was run: as §1
Rattus norvegicus [6] = organism: Rattus norvegicus; test: The Biodistribution of the antagonistic compound in male wistar rats, after 15 minutes of injection in the trachea expressed as (body weight-corrected) uptake value; type: organism-based; conditions: in vivo, 0.25 h
Rattus norvegicus [7] = test: The Biodistribution of the antagonistic compound along with pretreated atropine (2.5 mg/kg) in male wistar rats after 15 minutes of injection in the pancreas expressed as (body weight-corrected) uptake value; type: organism-based; conditions: in vivo, 0.25 h; how it was run: as §1
Rattus norvegicus [8] = test: The Biodistribution of the antagonistic compound along with pretreated atropine (2.5 mg/kg) in male wistar rats after 15 minutes of injection in the heart expressed as (body weight-corrected) uptake value; type: organism-based; conditions: in vivo, 0.25 h; how it was run: as §1
Rattus norvegicus [9] = test: The Biodistribution of the antagonistic compound along with pretreated atropine (2.5 mg/kg) in male wistar rats after 15 minutes of injection in the lung expressed as (body weight-corrected) uptake value; type: organism-based; conditions: in vivo, 0.25 h; how it was run: as §1
[10] = target: T2, Muscarinic acetylcholine receptor M1 (Rattus norvegicus, UniProt P08482); test: Binding affinity towards rat Muscarinic acetylcholine receptor M1 was determined
T2 sequence (P08482 whole entry): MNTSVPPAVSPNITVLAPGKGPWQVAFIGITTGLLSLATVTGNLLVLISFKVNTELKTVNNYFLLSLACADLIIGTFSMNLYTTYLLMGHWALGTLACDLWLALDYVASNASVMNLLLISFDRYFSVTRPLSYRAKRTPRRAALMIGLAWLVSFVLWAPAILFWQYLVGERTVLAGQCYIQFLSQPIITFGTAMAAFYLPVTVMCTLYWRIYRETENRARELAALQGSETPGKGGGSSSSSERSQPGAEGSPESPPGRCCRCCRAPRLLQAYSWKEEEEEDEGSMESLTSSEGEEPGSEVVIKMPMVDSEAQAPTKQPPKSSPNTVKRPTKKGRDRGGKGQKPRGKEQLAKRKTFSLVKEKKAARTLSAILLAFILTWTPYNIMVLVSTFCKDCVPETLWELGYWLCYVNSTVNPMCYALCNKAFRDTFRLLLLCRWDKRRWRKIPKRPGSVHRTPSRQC

Rattus norvegicus [11] = test: The Biodistribution of the antagonistic compound along with pretreated atropine (2.5 mg/kg) in male wistar rats after 15 minutes of injection in the submandibular gland expressed as (body weight-corrected) uptake value; type: organism-based; conditions: in vivo, 0.25 h; how it was run: as §1
Rattus norvegicus [12] = organism: Rattus norvegicus; test: The Biodistribution of the antagonistic compound in male wistar rats, after 15 minutes of injection in the fat; type: organism-based; conditions: in vivo, 0.25 h
Rattus norvegicus [13] = test: The Biodistribution of the antagonistic compound along with pretreated atropine (2.5 mg/kg) in male wistar rats after 15 minutes of injection in the fat expressed as (body weight-corrected) uptake value; type: organism-based, Adipose tissue; conditions: in vivo, 0.25 h; how it was run: as §1
Rattus norvegicus [14] = organism: Rattus norvegicus; test: The Biodistribution of the antagonistic compound in male wistar rats, after 15 minutes of injection in the muscle expressed as (body weight-corrected) uptake value; type: organism-based, Muscle tissue; conditions: in vivo, 0.25 h
Rattus norvegicus [15] = organism: Rattus norvegicus; test: The Biodistribution of the antagonistic compound in male wistar rats, after 15 minutes of injection in the spleen; type: organism-based; conditions: in vivo, 0.25 h
Rattus norvegicus [16] = test: The Biodistribution of the antagonistic compound along with pretreated atropine (2.5 mg/kg) in male wistar rats after 15 minutes of injection in the spleen expressed as (body weight-corrected) uptake value; type: organism-based; conditions: in vivo, 0.25 h; how it was run: as §1
Rattus norvegicus [17] = test: The Biodistribution of the antagonistic compound along with pretreated atropine (2.5 mg/kg) in male wistar rats after 15 minutes of injection in the stomach expressed as (body weight-corrected) uptake value; type: organism-based; conditions: in vivo, 0.25 h; how it was run: as §1
Rattus norvegicus [18] = organism: Rattus norvegicus; test: The Biodistribution of the antagonistic compound in male wistar rats, after 15 minutes of injection in the testes expressed as (body weight-corrected) uptake value; type: organism-based, Testis; conditions: in vivo, 0.25 h
[19] = target: T3, Muscarinic acetylcholine receptor M1 (Bos taurus, UniProt Q8WMX0); type: cell membranes, Brain, Membrane
T3 sequence (Q8WMX0 whole entry): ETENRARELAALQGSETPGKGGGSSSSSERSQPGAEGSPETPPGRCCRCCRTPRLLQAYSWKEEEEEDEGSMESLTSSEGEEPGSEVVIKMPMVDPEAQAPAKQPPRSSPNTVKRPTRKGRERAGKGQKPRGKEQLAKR

Rattus norvegicus [20] = test: The Biodistribution of the antagonistic compound along with pretreated atropine (2.5 mg/kg) in male wistar rats after 15 minutes of injection in the trachea expressed as (body weight-corrected) uptake value; type: organism-based; conditions: in vivo, 0.25 h; how it was run: as §1
Rattus norvegicus [21] = test: The Biodistribution of the antagonistic compound along with pretreated atropine (2.5 mg/kg) in male wistar rats after 15 minutes of injection in the liver expressed as (body weight-corrected) uptake value; type: organism-based; conditions: in vivo, 0.25 h; how it was run: as §1
Rattus norvegicus [22] = test: The Biodistribution of the antagonistic compound along with pretreated atropine (2.5 mg/kg) in male wistar rats after 15 minutes of injection in the bladder; type: organism-based, Urinary bladder/Urine; conditions: in vivo, 0.25 h; how it was run: as §1
Rattus norvegicus [23] = test: The Biodistribution of the antagonistic compound along with pretreated atropine (2.5 mg/kg) in male wistar rats after 15 minutes of injection in the red blood cells expressed as (body weight-corrected) uptake value; Below limit of detection; type: organism-based; conditions: in vivo, 0.25 h; how it was run: as §1
Rattus norvegicus [24] = organism: Rattus norvegicus; test: The Biodistribution of the antagonistic compound in male wistar rats, after 15 minutes of injection in the heart expressed as (body weight-corrected) uptake value; type: organism-based; conditions: in vivo, 0.25 h
Rattus norvegicus [25] = organism: Rattus norvegicus; test: The Biodistribution of the antagonistic compound in male wistar rats, after 15 minutes of injection in the lung expressed as (body weight-corrected) uptake value; type: organism-based; conditions: in vivo, 0.25 h
Rattus norvegicus [26] = organism: Rattus norvegicus; test: The Biodistribution of the antagonistic compound in male wistar rats, after 15 minutes of injection in the bladder expressed as (body weight-corrected) uptake value; type: organism-based, Urinary bladder/Urine; conditions: in vivo, 0.25 h
Rattus norvegicus [27] = organism: Rattus norvegicus; test: The Biodistribution of the antagonistic compound in male wistar rats, after 15 minutes of injection in the cerebellum expressed as (body weight-corrected) uptake value; Below limit of detection; type: organism-based; conditions: in vivo, 0.25 h
Rattus norvegicus [28] = organism: Rattus norvegicus; test: The Biodistribution of the antagonistic compound in male wistar rats, after 15 minutes of injection in the red blood cells expressed as (body weight-corrected) uptake value; Below limit of detection; type: organism-based; conditions: in vivo, 0.25 h
Rattus norvegicus [29] = test: The Biodistribution of the antagonistic compound along with pretreated atropine (2.5 mg/kg) in male wistar rats after 15 minutes of injection in the muscle expressed as (body weight-corrected) uptake value; type: organism-based, Muscle tissue; conditions: in vivo, 0.25 h; how it was run: as §1
Rattus norvegicus [30] = test: The Biodistribution of the antagonistic compound along with pretreated atropine (2.5 mg/kg) in male wistar rats after 15 minutes of injection in the cerebellum; Below limit of detection; type: organism-based; conditions: in vivo, 0.25 h; how it was run: as §1
Rattus norvegicus [31] = organism: Rattus norvegicus; test: The Biodistribution of the antagonistic compound in male wistar rats, after 15 minutes of injection in the pancreas expressed as (body weight-corrected) uptake value; type: organism-based; conditions: in vivo, 0.25 h
Rattus norvegicus [32] = organism: Rattus norvegicus; test: The Biodistribution of the antagonistic compound in male wistar rats, after 15 minutes of injection in the liver expressed as (body weight-corrected) uptake value; type: organism-based; conditions: in vivo, 0.25 h
Rattus norvegicus [33] = organism: Rattus norvegicus; test: The Biodistribution of the antagonistic compound in male wistar rats, after 15 minutes of injection in the submandibular gland expressed as (body weight-corrected) uptake value; type: organism-based; conditions: in vivo, 0.25 h
Rattus norvegicus [34] = test: The Biodistribution of the antagonistic compound along with pretreated atropine (2.5 mg/kg) in male wistar rats after 15 minutes of injection in the testes expressed as (body weight-corrected) uptake value; type: organism-based, Testis; conditions: in vivo, 0.25 h; how it was run: as §1
Rattus norvegicus [35] = test: The Biodistribution of the antagonistic compound along with pretreated atropine (2.5 mg/kg) in male wistar rats after 15 minutes of injection in the plasma expressed as (body weight-corrected) uptake value; type: organism-based; conditions: in vivo, 0.25 h; how it was run: as §1
Rattus norvegicus [36] = organism: Rattus norvegicus; test: The Biodistribution of the antagonistic compound in male wistar rats, after 15 minutes of injection in the cortex expressed as (body weight-corrected) uptake value; Below limit of detection; type: organism-based; conditions: in vivo, 0.25 h
Rattus norvegicus [37] = organism: Rattus norvegicus; test: The Biodistribution of the antagonistic compound in male wistar rats, after 15 minutes of injection in the plasma expressed as (body weight-corrected) uptake value; type: organism-based; conditions: in vivo, 0.25 h
Rattus norvegicus [38] = test: The Biodistribution of the antagonistic compound along with pretreated atropine (2.5 mg/kg) in male wistar rats after 15 minutes of injection in the kidney expressed as (body weight-corrected) uptake value; type: organism-based; conditions: in vivo, 0.25 h; how it was run: as §1
Rattus norvegicus [39] = organism: Rattus norvegicus; test: The Biodistribution of the antagonistic compound in male wistar rats, after 15 minutes of injection in the kidney expressed as (body weight-corrected) uptake value; type: organism-based; conditions: in vivo, 0.25 h

C[N+]1(C)CCC(OC(=O)[C@](O)(c2ccccc2)C2CCCCC2)CC1.[I-]
Uptake value (Rattus norvegicus [1]): 2.76 | Uptake value (Rattus norvegicus [2]): 6.08 | pKi [3]: 9.68 | Uptake value (Rattus norvegicus [4]): 0.97 | Uptake value (Rattus norvegicus [5]): Not Active | Uptake value (Rattus norvegicus [6]): 0.89 | Uptake value (Rattus norvegicus [7]): 0.35 | Uptake value (Rattus norvegicus [8]): 0.12 | Uptake value (Rattus norvegicus [9]): 0.11 | pKi [10]: 11.00 | Uptake value (Rattus norvegicus [11]): 0.23 | Uptake value (Rattus norvegicus [12]): 0.1 | Uptake value (Rattus norvegicus [13]): 0.37 | Uptake value (Rattus norvegicus [14]): 0.07 | Uptake value (Rattus norvegicus [15]): 1.23 | Uptake value (Rattus norvegicus [16]): 0.12 | Uptake value (Rattus norvegicus [17]): 0.22 | Uptake value (Rattus norvegicus [18]): 0.12 | pKi [19]: 10.70 | Uptake value (Rattus norvegicus [20]): 0.26 | Uptake value (Rattus norvegicus [21]): 9.41 | Uptake value (Rattus norvegicus [22]): 5.92 | Uptake value (Rattus norvegicus [23]): Not Active | Uptake value (Rattus norvegicus [24]): 12.78 | Uptake value (Rattus norvegicus [25]): 1.03 | Uptake value (Rattus norvegicus [26]): 4.68 | Uptake value (Rattus norvegicus [27]): Not Active | Uptake value (Rattus norvegicus [28]): Not Active | Uptake value (Rattus norvegicus [29]): 0.07 | Uptake value (Rattus norvegicus [30]): Not Active | Uptake value (Rattus norvegicus [31]): 2.85 | Uptake value (Rattus norvegicus [32]): 5.42 | Uptake value (Rattus norvegicus [33]): 2.64 | Uptake value (Rattus norvegicus [34]): 0.16 | Uptake value (Rattus norvegicus [35]): 0.19 | Uptake value (Rattus norvegicus [36]): Not Active | Uptake value (Rattus norvegicus [37]): 0.1 | Uptake value (Rattus norvegicus [38]): 4.32 | Uptake value (Rattus norvegicus [39]): 2.75
